Shown are actives, neighbours in structure and some others; about 4.1% of the full set was active somewhere.
KCNQ1 inh: human KCNQ1 channel inhibition; B-score at 10 µM; AID 2642; 310,000 compounds, 1.3% hits; CHO-K1 KCNQ1, FluxOR thallium flux fluorescence; hits give high values;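 active = compounds whose thallium flux B-score, printed positive for inhibition, exceeds three library SD while starting fluorescence stays within three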;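 also: channel opened by potassium depolarization with thallium stimulus after 20 min compound exposure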
KCNK3 block: human KCNK3 channel inhibition, primary screen; CHO-KCNK3 thallium flux, FluxOR fluorescence; hits give low values; B-score at 10 µM; 340,000 compounds, 0.84% hits;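 active = B-score under library mean minus 4 SD, starting fluorescence ratio at most library mean plus 5 SD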;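 also: more negative B-score means stronger inhibition of thallium flux through KCNK3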
Target sequence (O14649 whole entry, looked up): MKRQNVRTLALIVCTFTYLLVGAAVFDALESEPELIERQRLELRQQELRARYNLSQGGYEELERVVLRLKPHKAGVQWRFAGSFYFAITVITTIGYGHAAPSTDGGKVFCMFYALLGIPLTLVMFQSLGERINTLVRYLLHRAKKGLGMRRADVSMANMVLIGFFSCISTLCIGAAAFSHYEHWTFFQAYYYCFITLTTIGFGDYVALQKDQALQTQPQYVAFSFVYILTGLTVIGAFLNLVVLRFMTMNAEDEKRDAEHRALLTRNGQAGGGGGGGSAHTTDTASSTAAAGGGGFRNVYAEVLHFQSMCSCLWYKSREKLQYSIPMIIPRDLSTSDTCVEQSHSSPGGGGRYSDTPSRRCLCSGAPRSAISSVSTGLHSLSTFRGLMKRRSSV
KCNQ1 pot: potentiates or activates the human KCNQ1 potassium channel | B-score at 10 µM | AID 2648 | CHO-K1 KCNQ1, thallium flux FluxOR fluorescence; hits give high values | P51787 | 310,000 compounds, 0.35% hits;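 active = fluorescence ratio B-score, a plate-corrected score, at least three library SD, with initial intensity B-score within 5 SD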
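Doses: Single concentration per compound, DMSO matched to controls | Test system: KCNQ1-transfected CHO-K1 cells | Timing: 90 min dye loading and 20 min compound exposure, both at room temperature | Measured by: Kinetic FluxOR thallium fluorescence, 10-s 1-Hz baseline, 110-s post-stimulus read | Medium: Assay buffer with matched DMSO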
KCNK9 inh: blocks the human KCNK9 two-pore domain potassium channel | 310,000 compounds, 1.2% hits | B-score at 10 µM | HEK293 KCNK9, FluxOR thallium flux fluorescence; hits give low values;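 active = ratio B-score over 3 SD below the library mean, with starting fluorescence within 5 SD of its mean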;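 also: negative B-score means less thallium flux so channel inhibition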
Target sequence (Q9NPC2 whole entry, looked up, the tested form may be a part): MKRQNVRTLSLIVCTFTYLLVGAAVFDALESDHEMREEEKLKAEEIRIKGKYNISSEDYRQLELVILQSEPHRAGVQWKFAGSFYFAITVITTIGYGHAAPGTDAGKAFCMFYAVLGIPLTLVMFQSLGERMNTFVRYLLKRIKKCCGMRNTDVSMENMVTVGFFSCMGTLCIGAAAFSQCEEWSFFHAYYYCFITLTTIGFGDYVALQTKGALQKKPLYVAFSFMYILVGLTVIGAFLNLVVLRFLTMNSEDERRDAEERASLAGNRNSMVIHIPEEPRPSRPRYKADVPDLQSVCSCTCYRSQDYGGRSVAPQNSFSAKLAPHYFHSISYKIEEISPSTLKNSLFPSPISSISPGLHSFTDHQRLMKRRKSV
Cl transport mod: KCC2 (human) Cl- transport modulation; KCC2 cells, thallium flux FluoZin-2 fluorescence; B-score of Tl+ flux slope (higher = more flux/activation; lower = inhibition) at 10 µM; 190,000 compounds, 2.2% hits; AID 1456;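 active = thallium flux slope and its plate-corrected score both differing from the plate sample mean at a set confidence after two filtering rounds, in either direction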;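 also: slope of fluorescence scaled to starting intensity during 10 to 20 s after thallium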
hERG protect: shields human hERG channel from block by proarrhythmic agents. activation (rescue from dofetilide block), less the hit threshold, % at 10 µM. CHO-hERG, FluxOR thallium flux, dofetilide IC70 present. AID 1511. Q12809. 310,000 compounds, 0.51% hits;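 active = activation above the mean of controls blocked by dofetilide plus 5 SD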;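 also: thallium influx through hERG after potassium depolarization seen as dye fluorescence rise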
KCC2 sec1: KCC2 (human) modulation, secondary assay; normalised thallium flux (F/F0 slope) at 10 µM; 3,700 compounds, 15% hits; HEK293-KCC2, thallium flux, FluoZin2 fluorescence; hits give high values; shares compounds with Cl transport mod;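 active = thallium flux slope above the same plate's solvent-only control mean plus 3 SD; inconclusive = the two replicate wells disagree; inactive = no significant difference from solvent-only control wells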
KCC2 bumet counter: thallium flux despite bumetanide block in KCC2 cells, secondary assay 3. shares compounds with Cl transport mod. HEK293-KCC2 + bumetanide/ouabain, thallium flux FluoZin2; hits give high values. normalized thallium flux at 10 µM. 3,700 compounds, 49% hits. AID 1714;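 active = thallium entry rate above the same plate's blocked-transporter control wells by more than 3 SD; inconclusive = the two repeat wells disagree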;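 also: raw slope of fluorescence over initial fluorescence between 10 and 20 s after thallium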
KCC2 secondary2: KCC2 (human) modulation, second secondary assay. shares compounds with Cl transport mod. HEK293-KCC2, thallium flux FluoZin2 fluorescence; actives lie on both sides; F/F0 rise rate, 10–20 s post-thallium. normalized thallium flux at 10 µM. 3,700 compounds, 23% hits. AID 1715;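 active = thallium flux slope more than 3 SD above or below the plate's solvent-only control mean, mostly below; inconclusive = the two repeat wells disagreed; inactive = no significant shift from solvent-only controls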;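 also: raw slope with 0.1% DMSO as baseline and bumetanide as block control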
HEK counter1: acts in parental HEK cells, KCC2 counter-screen. shares compounds with Cl transport mod. HEK293 parental cells, thallium flux FluoZin2, ouabain; baseline-ratio fluorescence slope, 10–20 s after thallium. thallium flux rate (normalised fluorescence) at 10 µM. 3,700 compounds, 46% hits;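 active = thallium flux rate significantly above the same plate's solvent-only control wells, beyond their mean plus 3 SD; inconclusive = the two replicate wells gave conflicting results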
KCC2 ouabain: confirmation of human KCC2 modulators with ouabain | raw Tl+ flux slope (below DMSO = inhibition, above = activation) at 10 µM | shares compounds with Cl transport mod | 3,700 compounds, 48% hits | HEK293-KCC2, thallium flux FluoZin2 fluorescence; bidirectional: low = inhibitor, high = activator;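 active = thallium flux slope beyond 3 SD from same-plate DMSO control mean in most replicates, usually higher, sometimes lower; inconclusive = repeat tests gave conflicting results; inactive = no significant difference from controls in most replicates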;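 also: slope of initial-normalized fluorescence between seconds 10 and 20 after thallium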
HEK293 Tl flux2: acts in parental HEK cells, second KCC2 counter-screen | shares compounds with Cl transport mod | HEK293 parental, thallium flux FluoZin-2 fluorescence slope | thallium flux slope at 10 µM | 3,700 compounds, 33% hits | AID 1718;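 active = thallium flux slope above the same plate's solvent-control mean plus 3 SD in both duplicate wells; inconclusive = duplicate wells that disagreed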;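 also: run without ouabain in cells lacking the KCC2 cotransporter; slope of fluorescence scaled to its starting value between 10 and 20 s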
An asterisk follows results filed as active; i = inactive; ? = inconclusive; . = no result given.

SMILES | KCNQ1 inh | KCNK3 block | KCNQ1 pot | KCNK9 inh | Cl transport mod | hERG protect | KCC2 sec1 | KCC2 bumet counter | KCC2 secondary2 | HEK counter1 | KCC2 ouabain | HEK293 Tl flux2
COc1cccc2sc(NNC(=O)C3COc4ccccc4O3)nc12 (stereo not given) | i | i | i | i | 20* | -13 | 0.021* | 0.03* | ? | 0.019* | 0.026* | 0.021*
Cc1ccc(/C=C2\Oc3cc(OCC(=O)NN)ccc3C2=O)o1 | i | i | i | i | . | -10 | . | . | . | . | . | .
CCN(C[C@H]1N[C@@](CC)(C(=O)OC)[C@H]2C(=O)N(C)C(=O)[C@@H]12)C(=O)C1CCCCC1 | . | i | . | . | . | . | . | . | . | . | . | .
CN(CC(=O)Nc1ccccc1Cl)CC(=O)Nc1cccc2ccccc12 | . | i | . | . | . | . | . | . | . | . | . | .
CCCN1C(=O)c2ccc(C(=O)Nc3nccs3)cc2C1=O | i | i | i | i | 6* | -9 | 0.0077 | ? | 0.029 | 0.0076 | 0.018 | 0.011
COc1ccc(CN(C)C(=O)C(CCSC)NS(=O)(=O)c2ccc3c(c2)OCCO3)c(OC)c1OC (stereo not given) | . | i | . | . | . | . | . | . | . | . | . | .
O=C(CCN1CCN(Cc2ccccc2)CC1)Nc1cccc(Cl)c1 | i | i | i | i | -3.8* | -20 | 0.0057 | 0.0052 | 0.024* | 0.0078 | 0.014* | 0.0099
COC(=O)C1=NN(C(=O)c2ccccc2)C(C)(O)C1 (stereo not given) | i | i | i | i | . | 4 | . | . | . | . | . | .
CC(C)c1ccc(S(=O)(=O)N2CCC(C(=O)N3CCN(c4cccc(Cl)c4)CC3)CC2)cc1 | . | i | . | . | . | . | . | . | . | . | . | .
O=C(Cc1cccc(NC(=O)C2CCCN(C(=O)C3CC3)C2)c1)Nc1cccc(C(=O)N2CCOCC2)c1 (stereo not given) | . | i | . | . | . | . | . | . | . | . | . | .
O=C(CSc1nnc(Cc2ccccc2)o1)N1CCCc2ccccc21 | i | i | i | i | -6.1* | -13 | 0.0056 | 0.0038 | 0.021* | 0.0068 | 0.012* | ?
CC1CCN(C(=O)CSc2nc3ccccc3c(=O)n2Cc2ccc3c(c2)OCO3)CC1 | i | i | i | i | 0.59 | -16 | . | . | . | . | . | .
COCCNS(=O)(=O)c1ccc(-c2ccc(Cl)cc2)cc1 | i | i | i | i | -2.8* | -16 | 0.0072 | 0.0053 | 0.026* | 0.008 | ? | 0.012
CC(=O)c1c(C)[nH]c(C(=O)OCC(=O)Nc2cc(Cl)ccc2[N+](=O)[O-])c1C | i | i | i | i | -2.1 | -6 | . | . | . | . | . | .
C[C@H](CO)N1C[C@H](C)[C@H](CN(C)Cc2ccncc2)Oc2ccc(NC(=O)Nc3ccc(C(F)(F)F)cc3)cc2CC1=O | . | i | . | . | . | . | . | . | . | . | . | .
CN(C)C(=O)c1snnc1-c1ccccc1 | i | i | i | i | 0.97 | -6 | . | . | . | . | . | .
O=C(NNC(=O)c1ccc(-c2ccccc2)cc1)c1ccccc1 | i | i | i | i | -3.7* | -7 | 0.0071 | ? | 0.028 | 0.0074 | 0.016 | ?
COCCn1c(SCc2csc(-c3ccccc3)n2)nc2ccccc21 | i | i | i | i | -3.5* | -11 | 0.0057 | 0.0049 | 0.029 | 0.0051* | 0.015* | 0.0091
O=C(NCCNc1ccc([N+](=O)[O-])cc1)c1cccc(Br)c1 | i | i | i | i | 1.4 | -8 | . | . | . | . | . | .
CCn1cc(CCCC(=O)NCc2ccccc2OC)c2ccccc21 | i | i | i | i | . | -3 | . | . | . | . | . | .
COc1ccc(NC(=O)C2CCN(S(=O)(=O)c3ccc4c(c3)NC(=O)CO4)CC2)cc1 | i | i | i | i | . | -6 | . | . | . | . | . | .
O=C(Nc1nnc(-c2ccc(Cl)s2)o1)C1CCCCC1 | i | i | i | i | 5.2* | -7 | 0.013* | 0.028* | 0.034 | 0.019* | 0.032* | 0.012*
CCCNC(=O)C1CCN(S(=O)(=O)c2cccc3nonc23)CC1 | i | i | i | i | -1 | -6 | . | . | . | . | . | .
Cc1c(C(=O)Nc2ccc(Cl)cc2)c2ccccn2c1C(=O)c1ccc(F)cc1 | i | i | i | i | -0.29 | -7 | . | . | . | . | . | .
CCOc1ccc2nc(NC(=O)CSc3nc(-c4ccccc4)c(C#N)c(=O)[nH]3)sc2c1 | i | i | i | i | -3.2* | 0 | 0.0092 | ? | 0.035 | 0.0053* | 0.021 | 0.0092
SMILES | KCNQ1 inh | KCNK3 block | KCNQ1 pot | KCNK9 inh | Cl transport mod | hERG protect | KCC2 sec1 | KCC2 bumet counter | KCC2 secondary2 | HEK counter1 | KCC2 ouabain | HEK293 Tl flux2
CCCCC(=O)Nc1ccc(NC(=S)NC(=O)c2ccco2)cc1OC | i | i | i | i | 13* | -4 | 0.022* | 0.047* | ? | 0.02* | 0.026* | 0.022*
CCN(CC)c1ccc(C(=O)NNC(=O)C2CSC3(C)CCC(=O)N23)cc1 (stereo not given) | . | i | . | . | . | . | . | . | . | . | . | .
COc1ccc(NC(=O)CSc2nnc(CNc3ccc(F)cc3)o2)c(OC)c1 | i | i | i | i | -4.1* | -6 | 0.0073 | 0.0056 | 0.033 | 0.0071 | ? | 0.011
CCOC(=O)N1CCC2(CC1)C(C#N)=C(N)Oc1n[nH]c(C)c12 | i | i | i | i | 1 | -7 | . | . | . | . | . | .
O=c1[nH]c2cc3c(cc2cc1CN(Cc1nnnn1CC1CCCO1)C1CCCCC1)OCO3 (stereo not given) | i | i | i | i | 7.4* | -17 | 0.0057 | ? | 0.025* | 0.0068 | 0.016* | ?
COc1ccc(NC(=S)NC(=O)c2ccc(Br)o2)cc1 | i | i | 17* | i | 100* | 9.4* | 0.057* | 0.14* | 0.061* | 0.12* | 0.11* | 0.053*
